Measured values: ChEMBL document CHEMBL4270554, “Discovery of the cancer cell selective dual acting anti-cancer agent (Z)-2-(1H-indol-3-yl)-3-(isoquinolin-5-yl)acrylonitrile (A131)” (Eur J Med Chem, 2018)

Tests used:
Type in all cases: functional
[1] = Antiproliferative activity against human Ist1 cells after 72 hrs by MTT assay
Summary of the method: (§1)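 Cells cultured at 37 °C, 5% CO₂ in medium with 10% FBS and penicillin/streptomycin, used within 12-20 passages. Seeded at 2.5×10^3 cells/well for 24 h, then compound added from DMSO stocks at 200-fold final concentration (final DMSO 0.5% v/v). After 72 h, 0.5 mg/mL MTT for 3 h, formazan dissolved in DMSO, A570 read. IC50 from sigmoidal fit; three independent determinations.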

AZ-521 cell line = assay: Antiproliferative activity against human AZ-521 cells after 72 hrs by MTT assay; settings: AZ-521, 72 h; summary of the method: as §1
A549 = assay: Antiproliferative activity against human A549 cells after 72 hrs by MTT assay; settings: A549, 72 h; summary of the method: as §1
IM95 = assay: Antiproliferative activity against human IM95 cells after 72 hrs by MTT assay; settings: IM95, 72 h; summary of the method: as §1
HeLa [2] = assay: Antiproliferative activity against human HeLa cells after 72 hrs by MTT assay; summary of the method: as §1
SNU1 = assay: Antiproliferative activity against human SNU1 cells after 72 hrs by MTT assay; settings: SNU1, 72 h; summary of the method: as §1
HeLa [3] = assay: Induction of autophagy in human HeLa cells assessed as increase in LC3-2 to LC3-1 ratio at 10 uM after 6 hrs by immunoblot analysis relative to control
Summary of the method: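 HeLa cells exposed 6 h to test agent (0.625–10 μM series) or chloroquine (1.25–100 μM series) vs DMSO; lysed in 1% Triton buffer (25 mM Tris pH 8.0, 150 mM NaCl, DTT, protease/phosphatase inhibitors), 14% SDS-PAGE, immunoblot with anti-LC3, anti-pH3(Ser10), β-actin loading. LC3-II/LC3-I band intensity ratio expressed relative to DMSO control.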

N#C/C(=C\c1cccc2cnccc12)c1c[nH]c2ccccc12
GI50 [1]: 2200 nM | GI50 (AZ-521 cell line): 2400 nM | GI50 (A549): 2000 nM | GI50 (IM95): 1000 nM | GI50 (HeLa [2]): 1400 nM | GI50 (SNU1): 900 nM | fold change (FC) (HeLa [3]): 4.3
